# bCat KO growth – beta-catenin-lacking colon tumor cell growth suppression; viability, % at 10 µM; 140,000 compounds, 1.5% hits; HCT116 beta-catenin knockout viability, CellTiter-Glo, 60 h; stronger effect = lower value;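 active = viability at or under a set limit, the compound median less 4 SD, cut at about 6% in these data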;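 note: 0% = Hyamine 1622 control at 20 µM and 100% = untreated cell control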
# TNAP act hiacc – increases human TNAP activity under high phosphate acceptor concentration. purified TNAP, CDP-star luminescence, 1 M DEA, 30 min; stronger effect = higher value; 0 = EDTA background, 1 = DMSO-only activity. activation factor at 20 µM. 200,000 tested, under 10 active;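 active = activation factor at least 2 at 20 µM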
# Target sequence (P05186 whole entry, looked up): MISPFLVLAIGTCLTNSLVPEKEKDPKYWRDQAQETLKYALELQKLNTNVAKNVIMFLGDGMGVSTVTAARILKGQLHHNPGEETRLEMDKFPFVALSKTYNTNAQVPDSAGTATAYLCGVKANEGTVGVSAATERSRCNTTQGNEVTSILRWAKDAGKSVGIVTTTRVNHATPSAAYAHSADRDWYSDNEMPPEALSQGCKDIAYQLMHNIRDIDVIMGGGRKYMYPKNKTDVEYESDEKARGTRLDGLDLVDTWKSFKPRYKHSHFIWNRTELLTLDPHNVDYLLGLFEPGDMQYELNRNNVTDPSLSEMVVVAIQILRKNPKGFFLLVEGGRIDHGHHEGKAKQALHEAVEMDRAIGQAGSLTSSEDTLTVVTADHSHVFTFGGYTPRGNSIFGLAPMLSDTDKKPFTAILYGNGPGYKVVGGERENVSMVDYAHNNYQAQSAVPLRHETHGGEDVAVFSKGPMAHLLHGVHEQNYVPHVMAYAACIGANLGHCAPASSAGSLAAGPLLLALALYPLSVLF
#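 Measured by: Luminescent substrate turnover signal | Test system: Human TNAP | Input: TNAP 1/800 final | Dosing: 20 µM single point | Schedule: 30 min, room temperature | Controls: EDTA wells as negative control, DMSO wells as positive control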
# HCT116 PTEN-null – suppresses growth of cells with PTEN deletion | HCT116 PTEN-null viability, CellTiter-Glo, 60 h; stronger effect = lower value | viability, % at 10 µM | 140,000 compounds, 1.2% hits;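 active = viability at or below a set limit, 4 SD under the median of all tested compounds, cut at about 3.7% in these data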;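 note: PTEN knockout HCT116 line with beta catenin targeted HCT116 as companion control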
# L major viab – inhibitors of Leishmania major promastigote growth; Leishmania major promastigotes, resazurin fluorescence viability; inhibition, % at 10 µM; 200,000 compounds, 9% hits; AID 1063; in the data active = inhibition above about 50%;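 note: promastigotes grown with compound for 44 hours at 28 °C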
# TNAP inh hiacc – inhibitors of human TNAP at high phosphate acceptor concentration. purified TNAP, CDP-star luminescence, 1 M DEA. inhibition, % at 20 µM. 200,000 compounds, 0.03% hits. AID 1135;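 active = over 50% inhibition of tissue-nonspecific alkaline phosphatase at 20 µM in the single-dose screen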;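 note: plate controls were DMSO wells for no effect and EDTA-quenched wells as full inhibition for full effect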
# TNAP inh no acc – inhibitors of human TNAP without phosphate acceptor; P05186; purified TNAP, CDP-star luminescence, 30 min; inhibition, % at 20 µM; 200,000 compounds, 0.26% hits;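 active = tissue-nonspecific alkaline phosphatase inhibition above about 50% at 20 µM in the single-dose screen, limit read from the data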;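 note: 0% = DMSO negative control and 100% = EDTA positive control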
# Active calls of the source: *; · = no result shown. Rows were chosen to be rich in hits. Some 9.6% of all compounds tested hit in one or more screens of this group.
SMILES,bCat KO growth,TNAP act hiacc,HCT116 PTEN-null,L major viab,TNAP inh hiacc,TNAP inh no acc
CNC(=S)N1N=C(c2ccc(Br)cc2)CC1c1ccc(N(C)C)cc1 (centres undefined),·,1.1,·,51.4*,-7.5,-11.5
c1ccc(CCNc2ccccc2)cc1,·,1,·,·,-1.9,-6.7
O=C(NC(=S)Nc1ccc(N2CCN(C(=O)c3ccccc3)CC2)cc1)c1cccs1,·,1,·,91.9*,0.0,-5.9
Cc1ccc(NS(=O)(=O)c2cccc(C(=O)Nc3cc(C)on3)c2)cc1,67.7,1,79.7,90.6*,-0.4,-4.7
CCOC(=O)C(NC(=O)c1ccc(Cl)cc1Cl)(Nc1ccc(C)cc1)C(F)(F)F (centres undefined),89.3,1,89.4,15.7,3.0,-5.5
CCOc1ccccc1OCCOCCOc1ccccc1[N+](=O)[O-],85.2,1,85.5,-2.2,-0.5,-12.7
COc1cc(CNCCNCC(C)O)ccc1OCc1ccc(Cl)nc1 (centres undefined),99.0,1,90.2,-5.8,-3.4,2.0
C=CCNc1nc(-c2ccccn2)nnc1-c1ccccc1,14.1,1,15.0,99.7*,-0.8,-16.9
N=c1n(Cc2ccccc2)c2ccccc2n1CC(O)COc1ccccc1 (centres undefined),0.9*,1.1,1.2*,100.4*,-6.7,-19.4
O=C(NC1CC1)C1=C[C@@H](C2CCCCC2)C[C@@H](OCc2ccc(CO)cc2)O1,·,1.1,·,98.0*,-8.3,-13.8
O=C(O)c1ccc(NS(=O)(=O)c2cc(Cl)ccc2Cl)cc1,93.8,1.1,85.8,94.5*,-8.4,-12.9
COc1ccc(S(=O)(=O)N2CCCN(CC(=O)Nc3ccc4c(c3)OCO4)CC2)cc1,85.1,1,89.2,14.7,-1.2,-6.0
CC(=O)c1cccc(NC(=S)NC(=O)c2ccc(C)cc2Cl)c1,·,1,·,-1.1,2.4,10.4
COc1ccccc1NS(=O)(=O)c1cc(NC(=O)Nc2ccc(Cl)cc2Cl)ccc1N1CCCCC1,47.2,1.1,46.8,99.2*,-8.1,-31.8
Cc1ccc2nc(SC(C(=O)c3ccccc3)c3ccccc3)nc(C)c2c1 (centres undefined),98.0,1,90.8,91.6*,-2.2,3.1
COC(=O)c1n[nH]c2ccccc12,94.1,1.1,88.9,-0.4,-7.7,55.3*
Cc1oc(=O)c(NC(=O)c2ccccc2)cc1C(=O)c1ccccc1,89.5,1,83.7,4.8,-3.3,-3.1
CCOc1ccc(NS(=O)(=O)c2ccc3ncsc3c2)cc1,·,1,·,14.4,2.3,-0.4
CCOC(=O)COc1cnc2ccccc2n1,·,1,·,-8.6,-4.0,-14.1
COc1cccc(-n2c(CN3CCN(c4ccccc4)CC3)nc3ccc([N+](=O)[O-])cc3c2=O)c1,84.7,1,74.0,63.3*,-1.0,-15.3
C#Cc1ccc([C@H]2C=C(C(=O)NC3CC3)O[C@@H](OCC)[C@@H]2CCCO)cc1,·,1.1,·,-2.8,-6.2,-6.6
COc1ccccc1NC(=O)COC(=O)c1ccc([N+](=O)[O-])s1,·,1.1,·,9.2,-7.2,-17.6
O=C(Nc1ccccc1N1CCOCC1)C1CCN(S(=O)(=O)c2cccc(C(F)(F)F)c2)CC1,71.4,1,78.5,66.1*,-0.2,-10.9
Cc1ccc(C(=O)NC(=S)N2CCN(c3ccc([N+](=O)[O-])cc3)CC2)cc1,94.4,0.9,88.8,-7.6,10.8,-52.2
CC(C)N1CCN(Cc2nc3ccccc3s2)CC1CCO (centres undefined),·,1,·,-5.9,-3.3,-6.0
SMILES,bCat KO growth,TNAP act hiacc,HCT116 PTEN-null,L major viab,TNAP inh hiacc,TNAP inh no acc
Fc1ccc(N2CCN(C(c3cccs3)c3nnnn3CCc3ccccc3)CC2)cc1 (centres undefined),78.7,1,74.6,70.5*,-3.5,-14.2
CC(Oc1ccccc1)C(=O)Nc1nnc(C2CCCCC2)s1 (centres undefined),·,1,·,-5.0,-4.1,-8.8
O=C(CSc1ccccc1)NCCCc1ccccc1,·,1.1,·,-0.6,-6.6,-13.3
CCn1c2ccc(/C(C)=N\O)cc2c2cc(/C(C)=N\O)ccc21,101.6,1.1,89.4,54.0*,-7.8,-11.8
c1ccc(-c2nc(N3CCCC3)nc3ccccc23)cc1,·,1,·,3.5,-4.1,-35.9
CCn1c(NC(=S)Nc2ccccc2)nc2ccccc21,87.4,1,81.3,84.3*,-1.1,-9.7
CCOC(=O)N1CCN(C(=O)CSCC(=O)Nc2nc(-c3cccs3)cs2)CC1,73.4,1,74.0,78.8*,-3.1,-10.0
O=S(=O)(Nc1ccc(N=Nc2ccc(O)c3ccccc23)cc1)c1ccccc1,78.7,0.5,65.2,85.9*,49.3,53.3*
OCCC1CN(Cc2cccn2-c2nccs2)CCN1Cc1ccc(F)c(F)c1 (centres undefined),·,1.1,·,3.5,-9.5,-13.1
COc1cc(NC(=O)CN2CCN(Cc3ccc4c(c3)OCO4)CC2)cc(OC)c1,93.7,1.1,88.4,86.0*,-9.0,-12.2
Cc1sc2nc(C)n(/N=C/c3ccc(O)cc3O)c(=O)c2c1C,·,1,·,-5.1,-4.5,-13.7
O=c1c2ccccc2c(C=NCc2ccccn2)c(O)n1-c1ccccc1,93.3,1.1,101.3,-0.3,-7.3,-9.2
COc1cc(C(C[N+](=O)[O-])c2c(-c3ccccc3)cc3ccccn23)cc(OC)c1OC (centres undefined),56.4,1,35.2,92.6*,0.5,-2.5
CC(=O)N1CCc2ccccc2C1CC(=O)O (centres undefined),·,1,·,-1.9,2.4,-8.1
COc1ccc(/C=C(\C#N)C(=O)NCc2cccs2)cc1OC,95.1,1,106.1,8.4,1.8,16.2
CCc1nc(SCC(=O)N2c3ccccc3CC2C)c2c(C)c(C)sc2n1 (centres undefined),26.5,1,19.9,4.9,-1.7,-8.0
C#CCN(C)CCCOc1ccc(Cl)cc1Cl,91.0,1.1,91.2,-2.7,-5.1,-11.9
O=C(/C=C/c1ccco1)NC(=S)NNC(=O)c1ccco1,59.9,1,62.1,93.6*,1.3,-122.4
OC1CCN(C(=S)Nc2ccc(Oc3ccccc3)cc2)CC1,·,1,·,-6.5,-2.3,-5.3
O=C1CN(C(=O)c2ccc(Br)o2)C(c2ccccc2)c2cc(Cl)ccc2N1 (centres undefined),58.5,1,55.0,87.3*,-4.8,-12.6
Cc1cc(C)nc(SCc2ccc(C(=O)N/N=C/c3ccccn3)cc2)n1,·,1,·,90.9*,-1.7,-17.8
COc1ccc(N2C(=S)NC(C)(C)CC2(C)c2ccc(OC(C)=O)cc2OC(C)=O)cc1 (centres undefined),·,1,·,2.1,1.1,-1.9
CCCCCCNCc1cccc(Br)c1,85.0,1,79.9,53.6*,-1.6,-12.5
Cc1ccc(S(=O)(=O)Nc2cccc3ncccc23)s1,1.5*,1.1,1.5*,100.2*,-7.6,-13.6
O=C(NC(=S)Nc1ccc(CN2CCCCC2)cc1)c1cccc(OCc2ccccc2)c1,·,1.1,·,84.2*,-7.4,-6.6
